Screening results (PubChem BioAssay)
KCNQ1 block = inhibitors of human KCNQ1 potassium channel. hit rate 1.3% among 310,000. CHO-K1 KCNQ1, FluxOR thallium flux fluorescence; stronger effect = higher value. AID 2642. P51787. B-score at 10 µM;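 active = compounds whose thallium flux B-score, printed positive for inhibition, exceeds three library SD while starting fluorescence stays within three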;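 note: channel opened by potassium depolarization with thallium stimulus after 20 min compound exposure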
Target sequence (P51787 whole entry, looked up): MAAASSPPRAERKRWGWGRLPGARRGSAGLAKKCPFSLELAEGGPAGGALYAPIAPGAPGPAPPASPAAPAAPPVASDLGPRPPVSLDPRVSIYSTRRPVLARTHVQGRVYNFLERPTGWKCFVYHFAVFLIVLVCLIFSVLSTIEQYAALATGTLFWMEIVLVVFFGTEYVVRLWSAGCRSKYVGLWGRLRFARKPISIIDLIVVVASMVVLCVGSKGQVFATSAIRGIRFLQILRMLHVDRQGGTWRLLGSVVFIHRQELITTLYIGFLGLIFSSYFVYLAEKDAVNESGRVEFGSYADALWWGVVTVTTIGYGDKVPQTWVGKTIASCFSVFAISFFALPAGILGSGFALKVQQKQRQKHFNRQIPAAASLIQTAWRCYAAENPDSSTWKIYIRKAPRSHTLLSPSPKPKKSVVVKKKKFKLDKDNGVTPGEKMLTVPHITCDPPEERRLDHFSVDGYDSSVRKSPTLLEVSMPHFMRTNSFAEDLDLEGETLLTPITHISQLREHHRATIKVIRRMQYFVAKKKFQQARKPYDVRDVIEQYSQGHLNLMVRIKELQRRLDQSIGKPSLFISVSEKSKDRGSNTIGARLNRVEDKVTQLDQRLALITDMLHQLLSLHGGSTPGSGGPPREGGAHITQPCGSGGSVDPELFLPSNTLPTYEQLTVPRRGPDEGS
hERG protect = compounds protecting human hERG from proarrhythmic drug block | Q12809 | activation (rescue from dofetilide block), less the hit threshold, % at 10 µM | CHO-hERG, FluxOR thallium flux, dofetilide IC70 present | AID 1511 | hit rate 0.51% among 310,000;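 active = activation above the mean of controls blocked by dofetilide plus 5 SD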;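 note: thallium influx through hERG after potassium depolarization seen as dye fluorescence rise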
Kir21 inh = Kir2.1 (mouse) channel inhibition; AID 1672; HEK293-Kir2.1, FluxOR thallium flux fluorescence; stronger effect = lower value; P35561; hit rate 0.85% among 310,000; B-score at 10 µM;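 active = fluorescence ratio B-score at or below minus 3 SD of library scores, with starting-brightness B-score within 2 SD, cut at about -4.2 in these data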;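 note: channel flux triggered by added potassium and thallium sulfate stimulus; B-score of peak minus minimum fluorescence over baseline after thallium stimulus; more negative B-score means stronger Kir2.1 block with less thallium influx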
KCNK3 block = human KCNK3 channel inhibition, primary screen; O14649; CHO-KCNK3 thallium flux, FluxOR fluorescence; stronger effect = lower value; B-score at 10 µM; hit rate 0.84% among 340,000; AID 602410;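 active = B-score under library mean minus 4 SD, starting fluorescence ratio at most library mean plus 5 SD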;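 note: more negative B-score means stronger inhibition of thallium flux through KCNK3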
KCNQ1 pot = potentiators or activators of human KCNQ1 potassium channel | P51787 | CHO-K1 KCNQ1, thallium flux FluxOR fluorescence; stronger effect = higher value | hit rate 0.35% among 310,000 | B-score at 10 µM | AID 2648;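 active = fluorescence ratio B-score, a plate-corrected score, at least three library SD, with initial intensity B-score within 5 SD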
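Test system: CHO-K1 cells stably expressing KCNQ1 / Medium: assay buffer / Also added: depolarizing K+/Tl+ stimulus, K2SO4 and Tl2SO4 each 12.5 mM in 5x stock / Incubation: 90 min dye loading and 20 min compound exposure, both at room temperature / Signal: thallium influx via FluxOR fluorescence, kinetic imaging / Evaluation: B score of baseline-normalized fluorescence ratio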
KCNK9 block = human KCNK9 channel inhibition. Q9NPC2. HEK293 KCNK9, FluxOR thallium flux fluorescence; stronger effect = lower value. B-score at 10 µM. hit rate 1.2% among 310,000;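 active = ratio B-score over 3 SD below the library mean, with starting fluorescence within 5 SD of its mean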;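 note: negative B-score means less thallium flux so channel inhibition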
Starred values were filed as active, the others as inactive; i = inactive; . = not tested or not shown. An excerpt weighted towards active compounds, which were near 3.7% of everything screened.

SMILES	KCNQ1 block	hERG protect	Kir21 inh	KCNK3 block	KCNQ1 pot	KCNK9 block
CCOc1cc(CNCc2ccncc2)cc(Br)c1OCc1ccc(F)cc1	i	-23	-13*	i	i	i
Nc1ccc(C23CC4CC(CC(CO)(C4)C2)C3)cc1	i	-8	-0.02	i	i	i
CN(C)CC(CCC(CN(C)C)C(=O)c1ccccc1)C(=O)c1ccccc1 (configuration not stated)	i	-2	-1.7	i	20*	i
O=C(NCCOc1ccccc1F)C1CCC(=O)N(CC2CCCCC2)C1 (configuration not stated)	i	-16	-1.3	i	i	i
O=C1c2ccncc2C(=O)N1Cc1cccc(Cl)c1	i	-2	-0.51	i	i	i
CCOc1ccc(CN(C)CC(O)COC(c2ccc(OC)cc2)c2ccc(OC)cc2)cc1 (configuration not stated)	i	-24	-7.7*	i	i	i
COc1ccc(/C=N\NC(=O)c2ccccc2F)cc1COc1ccc(F)cc1	i	-1	-0.88	i	i	i
OC(COc1ccc2cc(Br)ccc2c1)CN1CCCC1 (configuration not stated)	i	-19	-6.8*	i	i	i
CNc1nc(NCc2ccccc2)c2ccccc2n1	i	-8	-5.4*	i	i	i
O=C(CCSCc1ccccc1F)NCCc1ccccc1	i	-15	0.19	i	i	i
Cc1c(C(=O)Nc2ccc(S(=O)(=O)N(C)C3CCN(C)CC3)cc2)oc2c(Cl)cccc12	i	-17	-5*	i	i	i
O=C(NC1CCCCC1)c1ccc(S(=O)(=O)c2ccccc2)cc1	i	-5	0.82	i	i	i
[O-][n+]1onc2c1CCC(=N/O)/C2=N\Nc1ccccc1	i	-9	1.3	.	i	i
COc1ccc(-c2csc(Nc3ncccc3C)n2)cc1OC	i	-3	-1.1	i	i	i
Cn1c(=O)[nH]c(NCCc2ccc(O)cc2)c([N+](=O)[O-])c1=O	i	0	0.18	i	i	i
CC1=CC(=C(C#N)c2nc3ccccc3s2)C=C(C)N1Cc1ccco1	i	-7	-0.11	-13*	i	i
Cc1ccc(NC(=O)C2(NC(=O)c3ccccn3)CCCCC2)cc1Br	i	-5	1.3	i	i	i
CCc1ccc(NC(=O)C(=O)NNC(=O)c2cccc(OC)c2)cc1	i	38*	1.5	i	76*	i
Cc1cccn2c(CNC3CCCc4ccccc43)c(C(=O)N3CCCCC3)nc12 (configuration not stated)	i	-20	-1.3	i	i	i
CCCCn1c(-c2ccccc2C)nc2cc3[nH]c(=O)c(C(C)C)nc3cc21	i	-18	-0.94	i	i	-8.1*
Fc1ccc(CSc2nnc(-c3cnccn3)n2Cc2ccco2)cc1	i	-5	-0.54	i	i	i
Cc1cc(NC(=O)CSCC(=O)N(C)Cc2cccc(Cl)c2)no1	i	-13	-0.31	i	i	i
CCC1CCCCN1C(=S)NC(=O)c1ccc([N+](=O)[O-])cc1 (configuration not stated)	i	16*	1.6	i	18*	i
CCOC(=O)c1[nH]c(C)c(C(=O)N2CCN(c3ccc(OC)cc3)CC2)c1C	i	-6	-0.71	i	i	i
CCOC(=O)N1CCC(N2C(=O)c3ccc(C(=O)Nc4ccc(OC)c(OC)c4)cc3C2=O)CC1	i	-7	0.09	i	i	i
COc1ccc(C(CCNCc2ccc(OC(C)C)cc2)C(C)C)cc1 (configuration not stated)	i	-25	-4.5*	i	i	i
Cc1cc(C)c(C(=O)COC(=O)c2cccc(S(=O)(=O)NCc3ccccc3)c2)cc1C	i	-7	-4.3*	i	i	i
O=C1c2[nH]nc(-c3ccccc3O)c2C(c2ccc(F)cc2)N1Cc1ccco1 (configuration not stated)	6*	-21	-0.32	i	i	i
CN(C)CCCNS(=O)(=O)c1ccc(NC2CCCCCC2)c([N+](=O)[O-])c1	8*	-14	-0.83	i	i	i
COCc1nnc(NC(=O)c2ccccc2[N+](=O)[O-])s1	i	-5	-0.47	i	i	i
